Measured values as given in ChEMBL document CHEMBL5247578, “Effective synthesis of benzimidazoles-imidazo[1,2-a]pyrazine conjugates: A comparative study of mono-and bis-benzimidazoles for antitumor activity” (Eur J Med Chem, 2019).

Key:
Type in all cases: functional
NCI/ADR-RES [1] = test: Antiproliferative activity against human NCI/ADR-RES cells assessed as cell growth at 0.00000001 M incubated for 48 hrs by SRB assay relative to control; conditions: dose 10 nM, read-out: Activity
RXF 393 = test: Antiproliferative activity against human RXF 393 cells assessed as cell growth at 0.00001 M incubated for 48 hrs by SRB assay relative to control; conditions: read-out: Activity
ACHN [2] = test: Antiproliferative activity against human ACHN cells assessed as cell growth at 0.00001 M incubated for 48 hrs by SRB assay relative to control; conditions: read-out: Activity
In short: (§1)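 NCI-60 five-dose screen over 10^-4–10^-8 M (10-fold dilutions). Cells grown in RPMI 1640 with 5% FBS and 2 mM L-glutamine, seeded at 5,000–40,000 cells/well and preincubated 24 h. Drug from DMSO stock, 48 h at 37 °C, 5% CO2. Adherent cells TCA-fixed and stained with 0.4% SRB; A515 read. Percent growth = (Ti−Tz)/(C−Tz)×100, or (Ti−Tz)/Tz×100 when Ti<Tz.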

SK-OV-3 = test: Growth inhibition against human SK-OV-3 cells incubated for 48 hrs by sulforhodamine B assay
A549 = test: Antiproliferative activity against human A549 cells assessed as cell growth at 0.000001 M incubated for 48 hrs by SRB assay relative to control; conditions: read-out: Activity; in short: as §1
COLO 205 = test: Growth inhibition against human COLO 205 cells incubated for 48 hrs by sulforhodamine B assay
SK-MEL-28 = test: Antiproliferative activity against human SK-MEL-28 cells assessed as cell growth at 0.0000001 M incubated for 48 hrs by SRB assay relative to control; conditions: dose 100 nM, read-out: Activity
SR = test: Antiproliferative activity against human SR cells assessed as cell growth at 0.00001 M incubated for 48 hrs by SRB assay relative to control; conditions: read-out: Activity
UACC-257 = test: Growth inhibition against human UACC-257 cells incubated for 48 hrs by sulforhodamine B assay
IGROV-1 = test: Growth inhibition against human IGROV-1 cells incubated for 48 hrs by sulforhodamine B assay
RPMI-8226 [3] = test: Growth inhibition against human RPMI-8226 cells incubated for 48 hrs by sulforhodamine B assay
HOP-62 [4] = test: Antiproliferative activity against human HOP-62 cells assessed as cell growth at 0.00000001 M incubated for 48 hrs by SRB assay relative to control; conditions: dose 10 nM, read-out: Activity
In short: (§2)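 NCI-60 five-dose screen (10^-4 to 10^-8 M). Cells grown in RPMI 1640 with 5% FBS and 2 mM L-glutamine, plated at 5,000-40,000 cells/well and preincubated 24 h. Drug given from DMSO stock, then 48 h at 37 °C, 5% CO2. For adherent lines, cells fixed with cold TCA, SRB-stained and read at 515 nm. Percent growth taken against time-zero and untreated control.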

NCI/ADR-RES [5] = test: Growth inhibition against human NCI/ADR-RES cells incubated for 48 hrs by sulforhodamine B assay
EKVX = test: Antiproliferative activity against human EKVX cells assessed as cell growth at 0.000001 M incubated for 48 hrs by SRB assay relative to control; conditions: read-out: Activity; in short: as §2
HOP-92 [6] = test: Antiproliferative activity against human HOP-92 cells assessed as cell growth at 0.000001 M incubated for 48 hrs by SRB assay relative to control; conditions: read-out: Activity; in short: as §2
NCI-H460 = test: Growth inhibition against human NCI-H460 cells incubated for 48 hrs by sulforhodamine B assay
HOP-62 [7] = test: Antiproliferative activity against human HOP-62 cells assessed as cell growth at 0.0001 M incubated for 48 hrs by SRB assay relative to control; conditions: read-out: Activity; in short: as §2
OVCAR-8 = test: Antiproliferative activity against human OVCAR-8 cells assessed as cell growth inhibition by measuring lethal concentration incubated for 48 hrs by sulforhodamine B assay; conditions: read-out: LC50 (the source's name)
NCI-H23 = test: Antiproliferative activity against human NCI-H23 cells assessed as cell growth at 0.00001 M incubated for 48 hrs by SRB assay relative to control; conditions: read-out: Activity
HT-29 = test: Antiproliferative activity against human HT-29 cells assessed as cell growth at 0.00000001 M incubated for 48 hrs by SRB assay relative to control; conditions: dose 10 nM, read-out: Activity; in short: as §2
OVCAR-3 = test: Antiproliferative activity against human OVCAR-3 cells assessed as cell growth inhibition by measuring lethal concentration incubated for 48 hrs by sulforhodamine B assay; conditions: read-out: LC50 (the source's name)
HCC 2998 = test: Antiproliferative activity against human HCC 2998 cells assessed as cell growth at 0.00001 M incubated for 48 hrs by SRB assay relative to control; conditions: read-out: Activity; in short: as §2
OVCAR-4 = test: Antiproliferative activity against human OVCAR-4 cells assessed as cell growth at 0.0000001 M incubated for 48 hrs by SRB assay relative to control; conditions: dose 100 nM, read-out: Activity
ACHN [8] = test: Growth inhibition against human ACHN cells incubated for 48 hrs by sulforhodamine B assay
MDA-MB-231 = test: Antiproliferative activity against human MDA-MB-231 cells assessed as cell growth at 0.0001 M incubated for 48 hrs by SRB assay relative to control; conditions: read-out: Activity
CCRF-CEM = test: Antiproliferative activity against human CCRF-CEM cells assessed as cell growth at 0.0001 M incubated for 48 hrs by SRB assay relative to control; conditions: read-out: Activity; in short: as §1
M14 = test: Antiproliferative activity against human M14 cells assessed as cell growth at 0.0000001 M incubated for 48 hrs by SRB assay relative to control; conditions: dose 100 nM, read-out: Activity
HOP-92 [9] = test: Growth inhibition against human HOP-92 cells assessed as total growth inhibitory concentration incubated for 48 hrs by sulforhodamine B assay
TK-10 = test: Antiproliferative activity against human TK-10 cells assessed as cell growth at 0.0000001 M incubated for 48 hrs by SRB assay relative to control; conditions: dose 100 nM, read-out: Activity
A498 = test: Antiproliferative activity against human A498 cells assessed as cell growth at 0.0000001 M incubated for 48 hrs by SRB assay relative to control; conditions: dose 100 nM, read-out: Activity; in short: as §1
Hs-578T = test: Antiproliferative activity against human Hs-578T cells assessed as cell growth at 0.0000001 M incubated for 48 hrs by SRB assay relative to control; conditions: dose 100 nM, read-out: Activity
In short: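 NCI-60 five-dose mode, 10^-4 to 10^-8 M in 10-fold steps. RPMI 1640, 5% FBS, 2 mM L-glutamine; 24 h preincubation, then 48 h drug exposure at 37 °C. Stocks in DMSO at 400× the top concentration, diluted in medium with gentamicin. TCA fixation, SRB staining, absorbance at 515 nm. Percent growth from time-zero (Tz), control (C) and test (Ti) readings.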

CAKI-1 = test: Antiproliferative activity against human CAKI-1 cells assessed as cell growth at 0.0001 M incubated for 48 hrs by SRB assay relative to control; conditions: read-out: Activity; in short: as §1
SNB-19 = test: Growth inhibition against human SNB-19 cells assessed as total growth inhibitory concentration incubated for 48 hrs by sulforhodamine B assay
RPMI-8226 [10] = test: Antiproliferative activity against human RPMI-8226 cells assessed as cell growth at 0.000001 M incubated for 48 hrs by SRB assay relative to control; conditions: read-out: Activity

| Structure (SMILES) | growth at 0.01 µM (NCI/ADR-RES [1]) [%] | growth at 10 µM (RXF 393) [%] | growth at 10 µM (ACHN [2]) [%] | GI50 (SK-OV-3) [nM] | growth at 1 µM (A549) [%] | GI50 (COLO 205) [nM] | growth at 0.1 µM (SK-MEL-28) [%] | growth at 10 µM (SR) [%] | GI50 (UACC-257) [nM] | GI50 (IGROV-1) [nM] | GI50 (RPMI-8226 [3]) [nM] | growth at 0.01 µM (HOP-62 [4]) [%] | GI50 (NCI/ADR-RES [5]) [nM] | growth at 1 µM (EKVX) [%] | growth at 1 µM (HOP-92 [6]) [%] | GI50 (NCI-H460) [nM] | growth at 100 µM (HOP-62 [7]) [%] | CC50 (OVCAR-8) [nM] | growth at 10 µM (NCI-H23) [%] | growth at 0.01 µM (HT-29) [%] | also measured |
| --- | --- | --- | --- | --- | --- | --- | --- | --- | --- | --- | --- | --- | --- | --- | --- | --- | --- | --- | --- | --- | --- |
| COc1ccc(-c2cn3ccnc3c(-c3ccc4ncn(C5CCCCC5)c4c3)n2)cc1 | 100 | -2 | 13 | 508 | 63 | 2220 | 95 | 9 | > 100000 | 921 | 2960 | 92 | 618 | 73 | 54 | 622 | 8 | > 100000 | 13 | 94 | CC50 (OVCAR-3): > 100000 nM; growth at 10 µM (HCC 2998): 9%; growth at 0.1 µM (OVCAR-4): 96%; GI50 (ACHN [8]): 692 nM; growth at 100 µM (MDA-MB-231): 19%; growth at 100 µM (CCRF-CEM): 22%; growth at 0.1 µM (M14): 95%; TGI (HOP-92 [9]): > 100000 nM; growth at 0.1 µM (TK-10): 88%; growth at 0.1 µM (A498): 92%; growth at 0.1 µM (Hs-578T): 102%; growth at 100 µM (CAKI-1): 26%; TGI (SNB-19): > 100000 nM; growth at 1 µM (RPMI-8226 [10]): 86% |
| c1ccc(Cn2cnc3ccc(-c4nc(-c5ccc6c(c5)ncn6C5CCCCC5)cn5ccnc45)cc32)cc1 | 100 | -79 | 11 | 2530 | 106 | 1880 | 96 | 5 | 2240 | 2140 | 1150 | 79 | 1980 | 76 | 65 | 2300 | 5 | > 100000 | -46 | 99 | CC50 (OVCAR-3): > 100000 nM; growth at 10 µM (HCC 2998): -92%; growth at 0.1 µM (OVCAR-4): 98%; GI50 (ACHN [8]): 3080 nM; growth at 100 µM (MDA-MB-231): -31%; growth at 100 µM (CCRF-CEM): 9%; growth at 0.1 µM (M14): 91%; TGI (HOP-92 [9]): 2620 nM; growth at 0.1 µM (TK-10): 84%; growth at 0.1 µM (A498): 101%; growth at 0.1 µM (Hs-578T): 104%; growth at 100 µM (CAKI-1): 23%; TGI (SNB-19): > 100000 nM; growth at 1 µM (RPMI-8226 [10]): 55% |
